# Test results taken from paper PMC10884431 (Heliyon, 2024).
# How the values were obtained:
# [1] = tested on: macrophages; test: Nitric oxide; type: cell-based; details: positive control at 5 μM
# How it was run: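 NO production measured by absorbance at 540 nm on a microplate reader. The assay was run in triplicate and repeated in three independent experiments.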
# [2] = target: SARS-CoV-2 main protease (M^pro) (Severe acute respiratory syndrome coronavirus 2, UniProt P0DTD1); test: M^pro inhibition assay; type: biochemical; details: read-out: SARS-CoV-2 M^pro inhibition percentage, reference at 1 μM
# [3] = target: HIV-1 reverse transcriptase (Human immunodeficiency virus type 1 group M subtype B, UniProt P03366); test: HIV-1 reverse transcriptase inhibition assay; type: biochemical; details: positive control at 1 μM
# How it was run: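 Test compound in DMSO is added, then reverse transcriptase (25 nM solution), and the mix is held 30 min at room temperature. The reaction is stopped with EDTA, PicoGreen is added and endpoint fluorescence is read at 485/535 nm. % inhibition is taken against a DMSO control, minus an EDTA-pretreated blank. Nevirapine is the reference.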
# [4] = tested on: alpha-glucosidase; details: from the lichen Parmotrema dilatatum; cited from earlier work
smiles,measurement,setting,value
Cc1ccc(S(=O)(=O)/C=C/C#N)cc1 [Bay 11–7082],% NO inhibition ±SD,[1],72.5 ± 3.9%
same,% Cell viability ±SD,[1]; NO assay,82.7 ± 5.3%
Cc1cccc(C)c1OCC(=O)N[C@@H](Cc1ccccc1)[C@@H](O)C[C@H](Cc1ccccc1)NC(=O)[C@H](C(C)C)N1CCCNC1=O [Lopinavir],inhibition at 1 µM,[2],47.7 ± 1.7%
Cc1ccnc2c1NC(=O)c1cccnc1N2C1CC1 [Nevirapine],HIV-1 reverse transcriptase inhibition percentage,[3],38.3 ± 2.5%
COC(=O)c1c(C)c(Cc2c(O)c(Oc3c(C=O)c(O)cc(C)c3C(=O)OC)c3c(c2O)C(=O)O[C@@H]3O)c(O)c(C=O)c1O [parmetherines A],Alpha-glucosidase inhibition (in words),[4],strong
COC(=O)c1c(C)c(Cc2c(O)c(Oc3c(C=O)c(O)cc(C)c3C(=O)OC)c3c(c2O)C(=O)O[C@@H]3OC)c(O)c(C=O)c1O [parmetherines B],Alpha-glucosidase inhibition (in words),[4],strong
